# Compound activity: PubChem BioAssay, several laboratories
# In the library only some 4.2% were active in any assay of this set; here they are far more common.
# HDAC3 inh = human HDAC3 inhibition; recombinant HDAC3, fluorogenic peptide/trypsin coupled, fluorescence; inhibition, % at 8.3 µM; actives 0.15% (n = 320,000); in the data active = inhibition above about 26%, passing the limit was not always enough
# SENP1 inh = SENP1 (human) catalytic domain inhibition; actives 0.21% (n = 360,000); inhibition, % at 10 µM; Q9P0U3; AID 624204; recombinant SENP1 catalytic domain, CyPet-SUMO1-YPet FRET cleavage;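 active = inhibition at least 30% at 10 µM, raw YFP signal under a set limit, fluorescence ratio 0.5 to 1.5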
#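 material = recombinant human SENP1 catalytic domain, His6-tagged | quantity = 20 pM enzyme | reagent = 25 nM SUMO1 FRET substrate | compound dosing = 10 µM single point, 0.5% DMSO | timing = 50 min enzyme reaction, room temperature, light-protected | detection = FRET, CFP and YFP emission | control set = no-enzyme low, enzyme-DMSO high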
# FXN GAA850 act = frataxin GAA850 promoter activation | actives 0.56% (n = 360,000) | HEK293 lucGAA850 FXN promoter luciferase reporter, 24 h; percent of 10 µM SAHA response | activation, % at 6 µM | AID 540364;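 active = activation above the average of all compounds screened plus 3 SD, cutoff fixed separately per campaign, cut at about 7.5% in these data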
# AHR act = human AHR activation | actives 2.5% (n = 320,000) | P35869 | activation, % at 5 µM | AHR-responsive luciferase reporter cells, luminescence; in the data active = activation above about 47%
# Target sequence (P35869 whole entry, looked up): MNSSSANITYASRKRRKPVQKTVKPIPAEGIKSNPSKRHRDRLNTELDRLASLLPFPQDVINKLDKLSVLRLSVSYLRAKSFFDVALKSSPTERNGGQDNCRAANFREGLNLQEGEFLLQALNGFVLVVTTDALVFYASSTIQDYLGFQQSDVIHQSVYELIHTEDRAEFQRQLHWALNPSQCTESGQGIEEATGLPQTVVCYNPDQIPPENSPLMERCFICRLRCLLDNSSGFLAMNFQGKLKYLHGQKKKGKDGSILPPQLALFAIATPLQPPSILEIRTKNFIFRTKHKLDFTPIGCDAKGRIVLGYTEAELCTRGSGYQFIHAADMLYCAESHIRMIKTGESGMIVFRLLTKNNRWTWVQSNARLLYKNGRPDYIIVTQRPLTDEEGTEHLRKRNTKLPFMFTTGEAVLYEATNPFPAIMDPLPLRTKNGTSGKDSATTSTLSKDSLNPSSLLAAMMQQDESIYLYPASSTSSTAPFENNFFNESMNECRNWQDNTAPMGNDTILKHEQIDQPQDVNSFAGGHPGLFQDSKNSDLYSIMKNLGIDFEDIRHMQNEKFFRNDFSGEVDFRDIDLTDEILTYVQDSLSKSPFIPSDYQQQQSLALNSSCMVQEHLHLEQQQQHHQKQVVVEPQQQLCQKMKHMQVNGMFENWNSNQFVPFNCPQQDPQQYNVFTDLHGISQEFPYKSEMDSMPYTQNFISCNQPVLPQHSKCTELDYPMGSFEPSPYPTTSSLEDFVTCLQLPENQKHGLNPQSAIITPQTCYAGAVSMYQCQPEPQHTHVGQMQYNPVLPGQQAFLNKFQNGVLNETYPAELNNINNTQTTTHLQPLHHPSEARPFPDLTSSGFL
# PfM18AAP inh = blocks P. falciparum M18 aspartyl aminopeptidase. recombinant PfM18AAP, H-Glu-NHMec fluorogenic cleavage. inhibition, % at 7.35 µM. actives 1.2% (n = 290,000). AID 1822;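 active = inhibition above the campaign mean inhibition over all tested compounds plus 3 SD, cut at about 28% in these data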
# CTSL1 counter = cathepsin L1 inhibition, PFM18AAP counter-screen | inhibition, % at 5.96 µM | AID 1906 | actives 0.49% (n = 300,000) | recombinant F. hepatica cathepsin L1, Z-Leu-Arg-MCA fluorescence;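 active = inhibition above the mean of all tested compounds plus 3 SD, set per screening campaign, cut at about 17% in these data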
# Numbers stand for hits; - = inactive; . = no result given.
SMILES,HDAC3 inh,SENP1 inh,FXN GAA850 act,AHR act,PfM18AAP inh,CTSL1 counter
CCN1CCn2c3c(c4cc(Br)ccc42)CCCC31 (stereo unspecified),-,-,-,48.6,-,-
CN(C)S(=O)(=O)c1ccc(N2CCCC2)c(C(=O)NC(c2ccccc2)c2ccccc2)c1,-,-,-,-,-,-
COc1ccc(-n2nc3c(N4CCC(C(=O)N5CCC(C)CC5)CC4)nnc(C)c3c2C)cc1,-,68,-,-,-,-
Nc1c2c(nc3ccc(Br)cc13)N(c1ccccc1)CC2,-,-,-,76.0,-,-
CC(C)(C)OC(=O)C[C@@H]1C/C=C\C[C@H](CC(=O)NCCO)C(=O)NC[C@H](c2ccccc2)OC1=O,-,-,-,-,.,.
CCC(CC)C(=O)Nc1nnc(-c2cccs2)s1,-,-,-,73,-,-
COc1ccc2c(c1)C(c1cccs1)=NNC(c1ccncc1)=N2,-,-,9.4,-,-,-
COc1ccc(CCNC(=O)CN2C(=O)COc3ccc(S(=O)(=O)N4CCCC4)cc32)c(OC)c1,-,-,-,-,-,-
O=C(Nc1ccccn1)c1nc(-c2ccccc2)n(-c2ccccc2)n1,-,-,-,55.6,-,-
CCc1ccc(-c2cc3c(=O)n(CC(=O)NCCCN4CCN(CC)CC4)nc(C)n3n2)cc1,-,-,-,-,-,-
CC1(C(=O)NS(=O)(=O)c2ccc(C#N)cc2)CCN1C(=O)C1(c2ccccc2)CC1 (stereo unspecified),.,-,-,.,.,.
COCCN1CCc2c(C)nc3c(-c4ccc(OC)c(OC)c4)cnn3c21,-,-,-,48.6,-,-
O=P(CCc1ccccc1)(c1ccccc1)c1ccccc1,.,-,-,.,.,.
O=C(NC1CC2CCCC(C1)N2Cc1ccccc1)c1ccc([N+](=O)[O-])cc1 (stereo unspecified),-,-,-,.,-,.
CSCCC(NS(=O)(=O)c1ccc(C)cc1)C(=O)N1CC=C(c2ccccc2)CC1 (stereo unspecified),-,-,-,-,.,-
C[C@@H]1CCC2[C@](C)(CO)[C@@H](O)CC[C@]2(C)[C@@]12CC[C@@](CO)(CC(=O)O)O2 (stereo partly specified),-,-,-,-,-,-
Cc1ccc(/C=[N+](\[O-])c2ccc(N(C)C)cc2)c2nsnc12,.,-,-,.,30.7,.
Cc1cc(C)nc(N/N=C/c2cn[nH]c2-c2ccccc2)n1,-,-,-,67,-,-
Cn1c(=N)n(CC(=O)c2ccc(F)cc2)c2ccccc21,-,-,-,65,-,-
CC1(OC(=O)C2CCCC2)C(=O)C=C2C=C(c3ccsc3)N(Cc3ccco3)C=C2C1=O (stereo unspecified),-,-,-,-,.,22.1
O=C(Nc1ccc(Cl)cc1)Nn1cnc2ccccc2c1=O,-,-,-,-,-,-
Cc1cc(C(=O)COc2ccccc2[N+](=O)[O-])c(C)n1C1CC1,-,-,-,63,-,-
COc1cccc(C=NNc2nc3ccccc3s2)c1OC,.,-,-,.,.,.
Cc1ccc(/C=N/n2c(-c3ccncc3)n[nH]c2=S)cc1,.,-,-,.,-,.
COc1cc(/C=N/Nc2cc(C)nc(NS(=O)(=O)c3ccc(C)cc3)n2)ccc1O,.,-,-,.,29.5,.
SMILES,HDAC3 inh,SENP1 inh,FXN GAA850 act,AHR act,PfM18AAP inh,CTSL1 counter
Cc1noc(C)c1-c1ccc(C(=O)NCc2ccc(Cl)cc2)c2occc12,.,-,-,.,.,.
COc1ccccc1NC(=O)CSc1ccc2nnc(-c3cccnc3)n2n1,-,-,-,79,-,-
COc1ccc(C(=O)Nc2cccc3nc(C)ccc23)c(OC)c1,-,-,-,71.8,-,-
Cc1ccc(S(=O)(=O)N2CCC[C@H]2C(=O)OCc2cc(=O)oc3cc(C)ccc23)cc1,.,-,-,-,.,.
COc1cc2[nH]c(C(=O)N3CCN(c4ccccc4F)CC3)cc2c(OC)c1OC,-,-,-,-,-,-
COc1ccc2cc(C[C@@H]3CC[C@@H](CNC(N)=O)O3)ccc2c1,.,-,-,.,.,.
Cc1ccccc1C(=O)NNc1ccc(-c2csnn2)cc1,-,-,-,-,30.3,-
Cc1nc(Nc2cccc(Cl)c2)c2oc3ccccc3c2n1,-,-,-,-,-,-
Cc1cc(C)cc(Nc2nc3ccccc3c(=O)[nH]2)c1,-,-,-,76.8,-,-
Cc1ccc2nc(SCC(=O)N3CCN(C(=O)c4ccco4)CC3)[nH]c2c1,-,-,-,67.9,-,-
COc1ccc(/C=N/Nc2cc(C)nc3ccc(OC)cc23)c(OC)c1,-,-,-,-,-,-
Cc1ccc(S(=O)(=O)CCC(=O)c2ccc(F)cc2)cc1,-,-,-,-,-,43.1
COc1ccccc1C(=O)Nc1cccc2nc(C)ccc12,-,-,-,53.0,-,-
CCOc1ccc(N=Cc2ccc(N(C)C)cc2)c(O)c1,.,-,-,.,.,.
O=C(/C=C/c1ccccc1)NC(NC(=S)Nc1cccc(Cl)c1)C(Cl)(Cl)Cl (stereo unspecified),-,-,-,-,-,18.0
O=C(NCc1ccc(C(F)(F)F)cc1)c1ccc(-c2cccnc2)c2ccoc12,.,-,-,.,.,.
O=C(Nc1cccc(S(=O)(=O)N2CCCCCC2)c1)C1CCN(C(=O)c2ccc(Cl)cc2)CC1,-,-,-,-,.,-
CC(C)CN(Cc1cc(=O)oc2cc(-c3ccccc3)c(O)cc12)CC(C)C,-,-,-,-,-,-
CCOC(=O)c1c(NC(=O)c2cccs2)sc(C(=O)N(C)C)c1C,-,-,-,-,-,-
CC1CN(S(=O)(=O)c2cccc(C(=O)OCCOc3ccccc3)c2)CC(C)O1 (stereo unspecified),-,-,-,-,.,.
CCCCCN(C(=O)CCC(=O)OC(C)C(=O)NC1CCCCC1)c1c(N)n(CCCC)c(=O)[nH]c1=O (stereo unspecified),-,-,-,-,.,-
c1nc(Nc2ccc(N3CCOCC3)cc2)c2ccsc2n1,-,-,-,-,-,-
Cc1cc(C)nc(Sc2ncnc(N)c2[N+](=O)[O-])n1,-,-,-,-,50,-
CSc1nc(-c2ccccc2)nc(N2CCOCC2)c1C(C)=O,-,-,-,69,-,-
Cc1ccc(-c2nc(=S)c3c(n2Cc2ccco2)CCCC3)cc1,.,-,-,.,-,.
NC(=O)C1CCN(C(=O)NC2CC(=O)N(c3ccc4c(c3)OCCO4)C2)CC1 (stereo unspecified),-,-,-,-,.,-
COc1cccc(CNC(=O)c2ccc(F)c(S(=O)(=O)N3CCCCC3)c2)c1,.,-,-,.,.,.
